Results: ChEMBL document CHEMBL1132314, “Synthesis and amyloid binding properties of rhenium complexes: preliminary progress toward a reagent for SPECT imaging of Alzheimer's disease brain” (J Med Chem, 1999)

How the values were obtained:
[1] = Bmax value was measured on A-beta-40 fibrils at high salt
Procedure, shortened: (§1)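 Synthetic Aβ40 fibrils (50 µM total Aβ40 stock, 20 µL added to 180 µL probe solution) were incubated with probe at 2–18 µM final in pH 7.4 10 mM phosphate, with 100 or 0 mM NaCl. Stocks for the Re complexes were in methanol, ≤3 vol % final. The mixture was held 1 h at 25 °C, then fibrils were pelleted by centrifugation.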

[2] = max value was measured on A-beta-40 fibrils at low salt; procedure, shortened: as §1
[3] = Apparent dissociation constant was measured at 10 mM salt; procedure, shortened: as §1
[4] = Apparent dissociation constant was measured at 110 mM salt; procedure, shortened: as §1
[5] = Partition coefficient (P); settings: octanol/water

- Bmax [1]: 2.6
- Bmax [2]: 0.6
- Kd [3]: 1100 nM
- Kd [4]: 1500 nM
- P [5]: 0.16
SMILES: Nc1c(/N=N/c2ccc(-c3ccc(/N=N/c4cc(S(=O)(=O)O)c5ccccc5c4N)cc3)cc2)cc(S(=O)(=O)O)c2ccccc12 [CONGO RED]
